Screening data from PubChem BioAssay.
Xi reactivation – activators of X-chromosome reactivation in mouse fibroblasts. XiGFP mouse fibroblasts, % GFP-positive cells imaging, 3 d; cells co-treated with 5-aza-dC sensitizer; scaled so ellipticine positive control = 100%. 360,000 tested, 0.055% active. AID 743238. activation, % at 7.58 µM;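 active = mean normalized replicate activation at least 10% and every replicate at or above 10%; inconclusive = only one of the two criteria met; inactive = mean below 10% and not all replicates reach 10%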;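 also: 0% = median of on-plate neutral control wells and 100% = ellipticine 6 µM median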
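Material: SV40-immortalized XiGFP fibroblast cells, line 68-5-11 | Buffer or medium: DMEM containing 5-aza-dC | Dosing: One concentration, pinned | Times: 3 d treatment, 15 min room-temperature fixation | Controls: Ellipticine 6 µM positive control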
esBAF inh – SWI/SNF esBAF complex inhibition. mouse ES cells, Bmi1-luciferase knock-in reporter, 24 h; 100% = twice the neutral-well signal. reporter increase, % at 12.5 µM. 350,000 tested, 2% active. AID 602393; in the data active = activation above about 40%; inconclusive = no clear call, values can overlap the other calls;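 also: 0% = median of the plate's neutral control wells and 100% = double that signal; a rise in the Bmi1 reporter signal indicates esBAF inhibition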
MITF TRPM1 HTS – increases MITF-driven TRPM1 promoter luciferase signal | SK-MEL-5 TRPM1-promoter luciferase, 24 h; % of positive control, neutral wells = 0 | activation, % at 12.5 µM | 300,000 tested, 0.75% active;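 active = mean activation of at least 80% with every replicate also reaching 80%; inconclusive = mean reaches 80% but some replicate falls short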;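 also: 0% = neutral control wells and 100% = parthenolide positive control wells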
Vif imaging – blocks HIV Vif function; HEK293T cells, Vif self-association by quenched fluorescence, imaging, 24 h; inhibition, % at 7.49 µM; 340,000 tested, 0.35% active; AID 602346; in the data active = inhibition above about 50%, passing the limit was not always enough; inconclusive = no clear call, values can overlap the other calls; inactive = below about 31%
Wnt act – activates Wnt/beta-catenin signaling in a reporter cell assay; activator, plate reader; activation, % at 9.35 µM; 300,000 tested, 1.2% active; AID 743398; in the data active = activation above about 30%, passing the limit was not always enough; inconclusive = no clear call, values can overlap the other calls;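 also: 0% = neutral control wells and 100% = positive control wells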
* = called active by the depositor; ? = inconclusive; / = no result given. Rows were chosen to be rich in hits. Some 2.6% of all compounds tested hit in one or more screens of this group.

SMILES	Xi reactivation	esBAF inh	MITF TRPM1 HTS	Vif imaging	Wnt act
COc1ccc2c3c(n(C)c2c1)[C@H](CO)N(C)CC31CCN(C(=O)c2ccccc2F)CC1	0	/	/	/	/
CCCC(=O)c1ccc(N2CCC(C)CC2)c(F)c1	0	/	69	1	52*
C=CCn1c(N)c(C(=O)Nc2ccc(C)cc2)sc1=S	/	51*	71	/	/
O=C(COc1cc(F)ccc1[N+](=O)[O-])Nc1ccc2c(c1)OCO2	0	57*	65	-3	22
Cc1nc(-c2ccc(Cl)cc2)sc1C1(C)CC(c2ccccc2)=NO1 (centres undefined)	0	59*	55	/	29
CCc1ccc(NC2=CC(=O)C(=O)c3ccccc32)cc1	0	/	-103	1	33*
CC(C)NC(=O)Nc1ccc2c(c1)C(=O)N([C@H](C)CO)C[C@@H](C)[C@@H](CN(C)C(=O)Nc1ccc(F)cc1)O2	0	1	/	/	/
CC(=O)N1N=C(c2ccccc2)CC1c1cn(C)c2ccccc12 (centres undefined)	0	32	-7	-11	90*
C[C@@H]1CCCCO[C@H](CN(C)C(=O)Cc2ccccc2)[C@H](C)CN([C@H](C)CO)C(=O)c2cc(NC(=O)c3ccccc3)ccc2O1	0	-2	/	/	/
CO[C@H]1CN(C)C(=O)c2cc(NC(=O)C3CC3)ccc2OC[C@H](C)N(Cc2ccc(F)cc2)C[C@@H]1C	0	0	/	/	/
C[C@@H]1CCCCO[C@H](CN(C)Cc2ccc(C(=O)Nc3ccccc3N)cc2)[C@H](C)CN([C@@H](C)CO)C(=O)c2cc(N(C)C)ccc2O1	0	/	/	/	/
CCOc1ccc(OCc2ccc(C(=O)O)o2)cc1	/	20	-45	2	/
Clc1ncnc2c1oc1ccccc12	/	52*	7	-5	67*
COc1ccc(/C=C(/C#N)c2cccnc2)cc1OC	0	5	7	-2	-4
CC(=O)OC[C@H]1O[C@@H](n2ncc(=O)[nH]c2=O)[C@H](OC(C)=O)[C@@H]1OC(C)=O	/	48*	/	-3	/
C[C@H]1CN([C@@H](C)CO)C(=O)c2cc(C#CCN(C)C)cnc2O[C@H]1CN(C)Cc1ccccc1F	-1	1	/	/	/
COc1ccc(NC(=O)NC2CCCCCCC2)cc1	0	53*	59	-3	6
O=C(/C=C/c1ccc(S(=O)(=O)N2CCOCC2)cc1)NC(=S)NCCCn1ccnc1	0	-3	-20	/	32*
O=C(c1ccco1)N1CCN(c2nc3ccsc3c(=O)s2)CC1	0	39	43	9	5
COc1ccc(NC(=O)N(C)C[C@H]2OCc3ccccc3-c3c(n(C)c4ccccc34)C(=O)N([C@@H](C)CO)C[C@H]2C)cc1	0	5	/	/	/
Cc1ccn2c(=O)nc(SCC(=O)NCc3ccccc3)nc2c1	0	2	-6	5	0
C[C@H]1CCCCO[C@H](CN(C)C(=O)C2CCCCC2)[C@@H](C)CN([C@@H](C)CO)C(=O)c2cc(NC(=O)Nc3cccc4ccccc34)ccc2O1	0	6	/	/	/
C/C(=N/OC(=O)C1CC1)c1cc(-c2ccc(Cl)cc2)no1	0	/	89*	11	8
Cc1ccc(NC(=O)c2cc3ccccc3o2)cc1Cl	0	?	104*	-1	-2
COc1ccc(/C=C2\SC(=O)N(CCNC(=O)Cn3cnnn3)C2=O)cc1	/	/	?	0	20
SMILES	Xi reactivation	esBAF inh	MITF TRPM1 HTS	Vif imaging	Wnt act
O=C(Nc1ccccc1)N[C@H]1CC[C@@H](CCNS(=O)(=O)c2ccccc2F)O[C@@H]1CO	0	6	/	/	/
O=C(CSc1nnc(-c2ccc(O)cc2)o1)Nc1ccccc1	0	18	45	16	34*
CCC(=O)Nc1nc(-c2ccc3c(c2)CC(C)N3S(C)(=O)=O)cs1 (centres undefined)	0	54*	35	/	7
FC(F)(F)c1ccc(-c2csc(-c3ccno3)n2)cc1	0	50*	/	0	23
CC(=O)CSc1ncnc2c1cnn2-c1ccccc1	0	12	59	-3	42*
Cc1ccccc1CN1C(=O)[C@@H]2Cc3c([nH]c4ccccc34)C(C)(C)N2C1=O	0	17	11	105*	-3
COc1ccc(NC(=O)Nc2ccc3c(c2)CC(=O)N([C@H](C)CO)C[C@@H](C)[C@@H](CN(C)C(=O)NC2CCCCC2)O3)cc1	0	-1	/	/	/
CO[C@H]1CN(C)C(=O)c2cc(NC(=O)Nc3ccccc3F)ccc2OC[C@@H](C)N(C(C)=O)C[C@@H]1C	1	1	/	/	/
COc1cc(/C=C2/C(=N)N3C=CSC3=NC2=O)ccc1OCCCOc1ccccc1C	/	14	29	11	-2
Cc1ccc(-c2cnc3c(c2)C(=O)N([C@@H](C)CO)C[C@@H](C)[C@@H](CN(C)Cc2ccccc2C(=O)O)O3)cc1	1	-3	/	/	/
O=C(Nc1cccnc1)Nc1ccc2c(c1)OCO2	/	42*	/	20	/
Cc1ccnc(NC(=O)Nc2ccc3c(c2)N(C)C(=O)CS3)c1	0	/	187*	-8	24
COCC(=O)Nc1ccc2c(c1)C(=O)N(C)C[C@H](OC)[C@@H](C)CN(Cc1ccccc1OC)[C@H](C)CO2	0	5	/	/	/
CCOc1ccc(C(=S)NC2CCCCC2)cc1	/	/	37	12	/
COc1cccc(OC)c1C(=O)Nc1cccc(-c2ccc(N3CCOCC3)nn2)c1	0	4	83*	8	19
CCOC(=O)c1sc(NC(=O)c2cccs2)cc1C	/	65*	46	37	/
O=C(CCN1C(=O)C2CCCCC2C1=O)Nc1nc2c(F)cc(F)cc2s1 (centres undefined)	0	?	90*	-17	41*
C[C@H]1CN([C@@H](C)CO)C(=O)c2cc(C#CC3CC3)cnc2O[C@H]1CN(C)C(=O)c1ccncc1	-1	/	/	/	/
O=C(NCCCn1cccn1)c1cc(COc2ccccc2)on1	0	82*	/	/	?
C[C@@H]1CN([C@@H](C)CO)C(=O)c2c(c3ccccc3n2C)-c2ccccc2CO[C@H]1CN(C)Cc1cccc(C(=O)Nc2ccccc2N)c1	0	/	/	/	/
Cn1c(=O)c2c(nc(NCC3CCCC(CN)C3)n2Cc2ccc(Cl)cc2Cl)n(C)c1=O (centres undefined)	1	2	8	51*	-1
O=C(NC(=S)Nc1ccccc1Cl)c1ccco1	0	58*	50	1	2
CCCNC(=O)C[C@@H]1CC[C@@H]2[C@@H](COc3ccc(NC(=O)Cc4ccccc4)cc3C(=O)N2C)O1	0	2	/	/	/
O=C(Nc1ccc2c(c1)OCCO2)c1ccccn1	0	-69	-31	23	/
Cc1ccc(OCc2ccc(-c3ccccc3)cc2)c([N+](=O)[O-])n1	1	/	44	-20	8
SMILES	Xi reactivation	esBAF inh	MITF TRPM1 HTS	Vif imaging	Wnt act
Cn1cccc1-c1cc(C(=O)N/N=C/c2ccc([N+](=O)[O-])cc2)[nH]n1	0	1	-24	70*	-1
Cc1cc(C)c(C#N)c(SCC(=O)Nc2ccc3c(c2)OCO3)n1	/	19	25	-2	42*
O=C(Nc1ccc(N2CCOCC2)cc1)c1ccc(Br)o1	0	-70	/	-5	23
O=C(NCCSc1ccccc1)c1ccccc1F	0	47*	/	-1	-1
COc1ccc(S(=O)(=O)Nc2cccc(-c3ccc(N4CCCCCC4)nn3)c2)cc1OC	0	19	36	6	1
C[C@H](CO)N1C[C@H](C)[C@H](CN(C)CC2CCCCC2)Oc2c(NC(=O)Nc3ccccc3)cccc2C1=O	0	4	/	/	/
CCOC(=O)CSc1nc(N)c(C#N)c(-c2cccs2)c1C#N	/	-3	-4	-9	/
